What was measured:
Format in all cases: in vivo, human
[1] = system: subjects with presumed F2/F3 NASH; assay: Collagen biomarkers; settings: for Pro-C3, Mean: plasma
Summary of the method: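 Adults with presumed F2/F3 NASH were randomized 2:1 to oral active or matching placebo, given as 75-mg soft-gelatin capsules once daily in the morning, fasted, for 28 days. Collagen turnover markers were sampled at baseline (Day 1, pre-dose), after 28 days of dosing, and at end of study after a 14-day observation period. Values are summarized as mean, SD, median and range.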

[2] = Whole-blood pharmacokinetics; settings: subjects with F2/F3 NASH, derived from CL/F and Vc/F estimates
Summary of the method: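 Whole-blood samples were taken on Day 1 and Day 28 of once-daily oral dosing and assayed for parent drug and primary metabolites. Population PK used nonlinear mixed-effects modeling with first-order conditional estimation with interaction. Model choice used −2LL, AIC/BIC, %RSE and residual/VPC diagnostics; predictions ran to 816 h. CIs came from jackknife bootstrap (500 runs). Half-life was derived from CL/F and Vc/F estimates.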

[3] = system: subjects with presumed F2/F3 NASH; assay: Serum liver enzymes ALT and AST, Phase 2a exploratory efficacy; settings: for ALT, Mean: serum
Summary of the method: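 Serum ALT and AST are exploratory efficacy endpoints, taken as absolute and percent change from baseline. Sampling was at Day 1 before dosing, during 28 days of once-daily fasted oral dosing, and after a 14-day off-drug observation period. Analysis used repeated-measures ANOVA/ANCOVA with Bonferroni correction, or Friedman/Savage nonparametric ANOVA when data were non-normal or sparse.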

[4] = system: subjects with presumed F2/F3 NASH; assay: Phase 2a safety and tolerability; settings: 28 days
Summary of the method: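 Single-blind (subjects only), 2:1 randomized, placebo-controlled, at 10 US sites. Dosing was oral, once daily in the morning, fasted, for 28 days, as 75-mg soft-gelatin capsules. AEs, SAEs, labs (chemistry, hematology, coagulation, urinalysis), ECG, vitals and physical exams were recorded at screening, at Day 1 pre-dose baseline, then weekly for 4 weeks. Results are given as counts and percentages of the safety set per group.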

[5] = 75 mg QD oral x 28 days, Day 1 (baseline, before dosing), N = 14
[6] = 75 mg QD oral x 28 days, Day 1 (baseline, before dosing), N = 15
[7] = 75 mg QD oral x 28 days, Day 14, N = 14
[8] = 75 mg QD oral x 28 days, Day 14, N = 15
[9] = 75 mg QD oral x 28 days, Day 28, N = 14
[10] = 75 mg QD oral x 28 days, Day 28, N = 15
[11] = 75 mg QD oral x 28 days, Day 42 (after 14-day observation period), N = 14
[12] = 75 mg QD oral x 28 days, Day 42 (after 14-day observation period), N = 15
[13] = 225 mg QD oral x 28 days, Day 1 (baseline, before dosing), N = 15
[14] = 225 mg QD oral x 28 days, Day 1 (baseline, before dosing), N = 16
[15] = 225 mg QD oral x 28 days, Day 14, N = 15
[16] = 225 mg QD oral x 28 days, Day 14, N = 16
[17] = 225 mg QD oral x 28 days, Day 28, N = 15
[18] = 225 mg QD oral x 28 days, Day 28, N = 16
[19] = 225 mg QD oral x 28 days, Day 42 (after 14-day observation period), N = 16

Substance: Rencofilstat [RCF]
- C1M, Mean [1, 5]: 90185.71 pg/mL
- C6M, Mean [1, 5]: 25142.86 pg/mL
- PRO-C8, Mean [1, 6]: 4985.33 pg/mL
- Pro-C3, Mean [1, 5]: 23792.86 pg/mL
- C1M, Mean [1, 7]: 80125.00 pg/mL
- C6M, Mean [1, 7]: 25825.00 pg/mL
- PRO-C8, Mean [1, 8]: 4693.33 pg/mL
- Pro-C3, Mean [1, 7]: 22916.67 pg/mL
- C1M, Mean [1, 9]: 70490.91 pg/mL
- C6M, Mean [1, 9]: 23354.55 pg/mL
- PRO-C8, Mean [1, 10]: 4683.33 pg/mL
- Pro-C3, Mean [1, 9]: 22933.33 pg/mL
- C1M, Mean [1, 11]: 65309.09 pg/mL
- C6M, Mean [1, 11]: 23783.33 pg/mL
- PRO-C8, Mean [1, 12]: 4923.33 pg/mL
- PRO-C8, Mean [1, 13]: 4693.33 pg/mL
- C1M, Mean [1, 14]: 70262.50 pg/mL
- C6M, Mean [1, 14]: 31406.25 pg/mL
- Pro-C3, Mean [1, 13]: 24413.33 pg/mL
- PRO-C8, Mean [1, 15]: 4138.13 pg/mL
- C1M, Mean [1, 16]: 55843.75 pg/mL
- C6M, Mean [1, 16]: 29168.75 pg/mL
- Pro-C3, Mean [1, 15]: 22418.75 pg/mL
- PRO-C8, Mean [1, 17]: 4416.88 pg/mL
- C1M, Mean [1, 18]: 62100.00 pg/mL
- C6M, Mean [1, 18]: 31362.5 pg/mL
- Pro-C3, Mean [1, 17]: 24043.75 pg/mL
- PRO-C8, Mean ([1]; 225 mg QD oral x 28 days, Day 42 (after 14-day observation period), N = 15): 4712.94 pg/mL
- C1M, Mean [1, 19]: 69850.00 pg/mL
- C6M, Mean [1, 19]: 33168.75 pg/mL
- effective half-life of elimination (T1/2) [2]: 33.7 ± 11.1 h
- AST, Mean [3, 6]: 49.47 IU/L
- ALT, Mean [3, 6]: 60.53 IU/L
- AST, Mean [3, 8]: 39.42 IU/L
- ALT, Mean [3, 8]: 47.00 IU/L
- AST, Mean [3, 10]: 35.08 IU/L
- ALT, Mean [3, 10]: 42.50 IU/L
- AST, Mean [3, 12]: 41.45 IU/L
- ALT, Mean [3, 12]: 50.00 IU/L
- AST, Mean [3, 14]: 31.94 IU/L
- ALT, Mean [3, 14]: 36.06 IU/L
- AST, Mean [3, 16]: 32.82 IU/L
- ALT, Mean [3, 16]: 31.59 IU/L
- AST, Mean [3, 18]: 32.38 IU/L
- ALT, Mean [3, 18]: 30.56 IU/L
- AST, Mean [3, 19]: 31.38 IU/L
- Subjects with any TEAE ([4]; 75 mg QD oral, N = 15): 5 (33.3%) n (%)
- TEAE: Back pain ([4]; 75 mg QD oral, N = 15): 0 (0%) n (%)
- TEAE: Constipation ([4]; 75 mg QD oral, N = 15): 1 (6.7%) n (%)
- TEAE: Diarrhea ([4]; 75 mg QD oral, N = 15): 0 (0%) n (%)
- TEAE: Dizziness ([4]; 75 mg QD oral, N = 15): 0 (0%) n (%)
- TEAE: Gastrointestinal disorders ([4]; 75 mg QD oral, N = 15): 1 (6.7%) n (%)
- TEAE: Headache ([4]; 75 mg QD oral, N = 15): 0 (0%) n (%)
- TEAE: Musculoskeletal disorders ([4]; 75 mg QD oral, N = 15): 2 (13.3%) n (%)
- TEAE: Nervous system disorders ([4]; 75 mg QD oral, N = 15): 1 (6.7%) n (%)
- deaths or treatment-emergent SAEs (TESAEs) ([4]; 75 mg and 225 mg QD oral): No deaths or TESAEs
- safety signals ([4]; 75 mg and 225 mg QD oral): No safety signals were identified
- Subjects with any TEAE ([4]; 225 mg QD oral, N = 17): 10 (58.8%) n (%)
- TEAE: Back pain ([4]; 225 mg QD oral, N = 17): 1 (5.9%) n (%)
- TEAE: Constipation ([4]; 225 mg QD oral, N = 17): 2 (11.8%) n (%)
- TEAE: Diarrhea ([4]; 225 mg QD oral, N = 17): 2 (11.8%) n (%)
- TEAE: Dizziness ([4]; 225 mg QD oral, N = 17): 1 (5.9%) n (%)
- TEAE: Gastrointestinal disorders ([4]; 225 mg QD oral, N = 17): 5 (29.4%) n (%)
- TEAE: Headache ([4]; 225 mg QD oral, N = 17): 1 (5.9%) n (%)
- TEAE: Musculoskeletal disorders ([4]; 225 mg QD oral, N = 17): 2 (11.8%) n (%)
- TEAE: Nervous system disorders ([4]; 225 mg QD oral, N = 17): 2 (11.8%) n (%)

Source: publication PMC9701462 (Hepatology Communications, 2022)
